The target in one data set is Coagulation factor X (Homo sapiens, UniProt P00742). The data set is described as follows: Inhibition of human coagulation factor Xa.
The next data set concerns the target Prothrombin (Homo sapiens, UniProt P00734). The data set is described as follows: Inhibition of human coagulation factor II. The method, boiled down: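 Human thrombin, final 1 nM, in 0.05 M Tris, 0.15 M NaCl, 0.1% PEG-8000, pH 7.5, room temperature. Inhibitor preincubated with enzyme 30 min, then reaction started with Pefachrome TH (50 µM final). p-Nitroanilide release read continuously at 405 nm for 5 min, under 10% substrate consumed. IC50 taken from initial velocities; apparent Ki by Cheng-Prusoff, assuming competitive inhibition.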

The target in data set [1] is Tissue factor (Homo sapiens) (UniProt P13726). The data set is described as follows: (§1) Activated partial thromboplastin time measured. Format: functional. The method, boiled down:
(§2)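 Citrated human, dog (mongrel) and rat (Sprague-Dawley) plasma, freshly thawed, mixed 1:1 with compound dilutions. Clotting started on an automatic coagulation timer with actin-activated cephaloplastin reagent and 0.035 M CaCl2. Value is the concentration that doubles plasma clotting time.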

A short description of data set [2]: as §1. Format: ADME. The method, boiled down:
as §2

Coagulation factor X, sequence (P00742 41-179 limits assumed): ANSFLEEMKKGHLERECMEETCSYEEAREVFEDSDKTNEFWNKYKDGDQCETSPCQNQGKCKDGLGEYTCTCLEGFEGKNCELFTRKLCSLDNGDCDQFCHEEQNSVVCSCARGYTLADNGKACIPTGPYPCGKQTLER
Coagulation factor X, sequence (P00742 235-488 limits assumed): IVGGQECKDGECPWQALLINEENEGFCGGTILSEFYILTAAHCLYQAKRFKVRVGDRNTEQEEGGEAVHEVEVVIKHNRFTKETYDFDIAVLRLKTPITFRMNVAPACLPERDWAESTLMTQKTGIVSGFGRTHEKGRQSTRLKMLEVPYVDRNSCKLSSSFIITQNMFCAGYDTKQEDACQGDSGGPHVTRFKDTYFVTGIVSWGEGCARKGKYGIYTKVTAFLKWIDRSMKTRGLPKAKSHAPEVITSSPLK
Tissue factor (Homo sapiens), sequence (P13726 whole entry): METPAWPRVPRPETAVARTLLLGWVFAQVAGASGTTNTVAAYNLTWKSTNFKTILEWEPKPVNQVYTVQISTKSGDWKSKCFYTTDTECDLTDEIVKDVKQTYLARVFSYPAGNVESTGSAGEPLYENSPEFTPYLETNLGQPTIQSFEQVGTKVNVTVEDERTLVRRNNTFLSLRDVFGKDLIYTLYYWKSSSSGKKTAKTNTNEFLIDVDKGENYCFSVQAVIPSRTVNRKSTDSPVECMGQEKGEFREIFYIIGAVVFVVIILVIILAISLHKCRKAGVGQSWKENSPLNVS

As for `COc1nccc(-c2ccc(S(=O)(=O)N[C@H]3CCN(Cc4cccc(C(=N)N)c4)C3=O)s2)n1`, the results for the Ki on Coagulation factor X and on Prothrombin were 150 nM and above 4000 nM, respectively. On the same counts, the results for `Cn1ccnc1-c1ccc(S(=O)(=O)N[C@H]2CCN(Cc3cccc(C(=N)N)c3)C2=O)cc1` are 2600 nM and above 4000 nM. The matching figures for `COC(=O)COc1ccc(C(=N)N)cc1CN1CC[C@H](NS(=O)(=O)c2ccc3ccc(OC)cc3c2)C1=O`: 8 nM and 263 nM. At Prothrombin, `COc1ccc2ccc(S(=O)(=O)N(C)[C@H]3CCN(Cc4cccc(C(=N)N)c4)C3=O)cc2c1` returned a Ki of 1050 nM. As for `N=C(N)c1cccc(CN2CC[C@H](NS(=O)(=O)c3ccc(-c4ccncc4)cc3)C2=O)c1`, the Ki on Coagulation factor X is 130 nM; on Prothrombin, above 4000 nM. In turn, `N=C(N)c1ccc(O)c(CN2CC[C@H](NS(=O)(=O)c3ccc(-c4cccnc4)s3)C2=O)c1` gave an APTT in data set [1] of 0.32 µM. For the same compound, the Ki on Coagulation factor X was found to be 2 nM; at Prothrombin, 2800 nM. Take `N=C(N)c1cccc(CN2CC[C@H](NS(=O)(=O)c3ccc(-c4cc[n+]([O-])cc4)cc3)C2=O)c1`: the inhibitory constant (Ki) on Coagulation factor X was 330 nM; at Prothrombin, above 4000 nM.

For the compound `N=C(N)c1ccc(F)c(CN2CC[C@H](NS(=O)(=O)c3ccc(-c4cccnc4)s3)C2=O)c1`, the results for the Ki at Coagulation factor X and at Prothrombin were 130 nM and 4000 nM, respectively. Regarding `COc1ccc2ccc(S(=O)(=O)N[C@H]3CCN(Cc4cc(C(=N)N)ccc4O)C3=O)cc2c1`, the Ki at Coagulation factor X came out at 3 nM; at Prothrombin, 206 nM. Consider `N=C(N)c1ccc(N)c(CN2CC[C@H](NS(=O)(=O)c3ccc(-c4ccon4)s3)C2=O)c1`, for which the results for the Ki at Coagulation factor X and at Prothrombin were 7 nM and 2230 nM, respectively.

Consider `N=C(N)c1cccc(CN2CC[C@H](NS(=O)(=O)c3ccc(-c4cccnc4)cc3)C2=O)c1`, for which the Ki was determined as 210 nM on Coagulation factor X and 1960 nM on Prothrombin. On the same counts, the results for `COc1ccc2ccc(S(=O)(=O)N[C@H]3CCN(Cc4cc(C(=N)N)ccc4N)C3=O)cc2c1` are 6 nM and 278 nM. The matching figures for `N=C(N)c1ccc(O)c(CN2CC[C@H](NS(=O)(=O)c3ccc(-c4ccon4)s3)C2=O)c1`: 3 nM and 2220 nM.

For the compound `COc1ccc2ccc(S(=O)(=O)N[C@H]3CCN(Cc4ccc(O)c(C(=N)N)c4)C3=O)cc2c1`, the Ki was 983 nM on Coagulation factor X and above 4000 nM at Prothrombin.

Consider `COc1ccc2ccc(S(=O)(=O)N[C@H]3CCN(Cc4cccc(C(=N)N)c4)C3=O)cc2c1`, for which the Ki on Prothrombin was found to be 1430 nM. Consider `COc1ccc2ccc(S(=O)(=O)N(C)[C@H]3CCN(Cc4cc(C(=N)N)ccc4N)C3=O)cc2c1`, for which the Ki worked out at 4 nM on Coagulation factor X and 201 nM at Prothrombin. The matching figures for `COc1ccc2ccc(S(=O)(=O)N[C@H]3CCN(Cc4cc(N)cc(C(=N)N)c4)C3=O)cc2c1`: 1200 nM and above 4000 nM. On the same counts, the results for `N=C(N)c1cccc(CN2CC[C@H](NS(=O)(=O)c3ccc(-c4ccccc4)cc3)C2=O)c1` are 160 nM and above 4000 nM. At Prothrombin, `N=C(N)c1cccc(CN2CC[C@H](NS(=O)(=O)c3ccc(-c4ccncc4)s3)C2=O)c1` had a Ki of 3000 nM. Consider `N=C(N)c1ccc(N)c(CN2CC[C@H](NS(=O)(=O)c3ccc(-c4cccnc4)s3)C2=O)c1`, for which the Ki at Coagulation factor X came to 6 nM; at Prothrombin, 2600 nM.

In the case of `N=C(N)c1cccc(CN2CC[C@H](NS(=O)(=O)c3ccc(-c4ccon4)s3)C2=O)c1`, the values for the Ki on Coagulation factor X and on Prothrombin were 49 nM and above 4000 nM, respectively.

Regarding `N=C(N)c1cccc(CN2CC[C@H](NS(=O)(=O)c3ccc(-c4ccccn4)cc3)C2=O)c1`, the Ki is 150 nM at Coagulation factor X and 4000 nM on Prothrombin. Regarding `N=C(N)c1cccc(CN2CC[C@H](NS(=O)(=O)c3ccc(-c4ccccn4)s3)C2=O)c1`, the Ki on Coagulation factor X is 140 nM; at Prothrombin, above 4000 nM.

Consider `COc1ccc2ccc(S(=O)(=O)N(C)[C@H]3CCN(Cc4cc(C(=N)N)ccc4NC(C)=O)C3=O)cc2c1`, for which the Ki at Coagulation factor X was 919 nM; at Prothrombin, above 4000 nM. The matching figures for `N=C(N)c1cccc(CN2CC[C@H](NS(=O)(=O)c3ccc(-c4cccnc4)s3)C2=O)c1`: 41 nM and above 4000 nM. On the same counts, the results for `C[n+]1ccc(-c2ccc(S(=O)(=O)N[C@H]3CCN(Cc4cccc(C(=N)N)c4)C3=O)cc2)cc1` are 130 nM and above 4000 nM. Regarding `COc1ccc2ccc(S(=O)(=O)N(C)[C@H]3CCN(Cc4csc(C(=N)N)c4)C3=O)cc2c1`, the APTT in data set [2] was determined as 1.5 µM. With `COc1ccc2ccc(S(=O)(=O)N[C@H]3CCN(Cc4cc(C(=N)N)ccc4OCC(=O)O)C3=O)cc2c1`, the Ki was 1300 nM at Coagulation factor X and above 4000 nM at Prothrombin.

A word on the Ki: it is a dissociation constant, usually derived from enzyme kinetics or from competition with a known ligand. The low end stands for higher affinity, the high end for lower affinity.

Source of the values: ChEMBL document CHEMBL1132374, “Sulfonamidopyrrolidinone factor Xa inhibitors: potency and selectivity enhancements via P-1 and P-4 optimization” (J Med Chem, 1999).
